Assay [1] is described as follows: inhibitors of TNFa-induced NFkB p65 translocation, primary screen, imaging, HUVEC, MLSMR starter and 10KST1 sets (AID 438;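 active means inhibition above 20% together with a positive visual image hit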;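 further: compound added about 3h40 before a 20 min TNFalpha stimulation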;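 on inhibition: signal is the nuclear over cytoplasmic p65 intensity ratio per well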). As to conditions: HUVEC TNFa-induced p65 nuclear translocation; cell count: measured here: nuclei count (cytotoxicity indicator), at 2.08 µM; inhibition: at 2 µM, stronger effect = higher value, 0% TNFa-plus-vehicle, 100% no-TNFa wells.
Assay [2] can be described thus: endothelial E-selectin expression blockers – imaging, HUVEC, immunofluorescence, MLSMR starter and 10KST1 sets, primary screen (AID 487;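 active means visually confirmed hit in the image check and inhibition above 20%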;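 on inhibition: signal is fraction of cell area covered by stained E-selectin grains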;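 on nuclei count: 100% = median nuclei count of all wells on the same plate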). To be noted: HUVEC TNFalpha-induced E-selectin immunofluorescence imaging, at 2 µM; inhibition: stronger effect = higher value; nuclei count: measured here: cell number, toxicity.
A short description of assay [3]: Primary imaging screen for DUSP6 inhibitors that restore phospho-Erk in transfected HeLa cells, chemical complementation (AID 609;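 active means compounds giving at least 50% inhibition in the cell-based MKP-3 phosphatase rescue imaging test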;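 on inhibition: phospho-Erk level distribution per well compared with pooled transfected vehicle control wells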). As to conditions: HeLa MKP-3 transfected, phospho-Erk imaging KS statistic, at 10 µM, cells stimulated with TPA for 15 min.
Assay [4] deals with Dual specificity protein phosphatase 6 (Homo sapiens) (UniProt Q16828). The description is as above. As to conditions: HeLa MKP-3 transfected, phospho-Erk imaging KS statistic; at 10 µM; stronger effect = higher value; cells stimulated with TPA for 15 min.
Dual specificity protein phosphatase 6 (Homo sapiens), sequence (Q16828 whole entry, looked up): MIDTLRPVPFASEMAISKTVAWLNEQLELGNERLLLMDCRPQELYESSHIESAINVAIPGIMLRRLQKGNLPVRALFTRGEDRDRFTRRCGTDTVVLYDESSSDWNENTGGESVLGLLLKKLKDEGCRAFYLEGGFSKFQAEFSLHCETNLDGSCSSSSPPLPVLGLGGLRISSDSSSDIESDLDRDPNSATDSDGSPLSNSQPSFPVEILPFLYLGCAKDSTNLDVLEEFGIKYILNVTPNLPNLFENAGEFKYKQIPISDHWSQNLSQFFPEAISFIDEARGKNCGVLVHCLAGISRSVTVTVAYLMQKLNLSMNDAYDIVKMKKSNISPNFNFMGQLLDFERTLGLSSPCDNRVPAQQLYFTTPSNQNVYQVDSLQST
Assay [5] addresses Voltage-gated potassium channel subunit beta-2 (Rattus norvegicus) (UniProt P62483). The experiment in a line: inhibitors of rat Kvbeta2 reductase activity – biochemical, NADPH fluorescence, primary screen (AID 622;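 active means fluorescence slope higher than the sample average by over 3 SD, cut at about -0.22 in these data, passing the limit was not always enough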;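 further: slope of raw intensity against log time taken from 70 to 1610 s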). To be noted: recombinant KvBeta, 4-cyanobenzaldehyde reduction, at 10 µM, stronger effect = higher value.
For assay [6] the target is unchanged. The experiment in a line: enhancers of rat Kvbeta2 NADPH turnover – biochemical, NADPH fluorescence, primary screen (AID 623;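 active means NADPH fluorescence slope more negative than the mean of all samples by about 3 SD, 99.7% confidence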;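 further: fluorescence intensity change per second fitted from 20 to 320 s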). As to conditions: Recombinant KvBeta, NADPH fluorescence decrease slope, 10 min; at 10 µM; stronger effect = lower value.
Assay [7] has as its target Alpha-2C adrenergic receptor (Homo sapiens) (UniProt P18825). The experiment in a line: compounds altering alpha2C-coupled GIRK flux – cell-based, HEK293 alpha2C/GIRK1/2, thallium flux, primary screen (AID 624;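 active means fluorescence slope after compound addition differing from the mean of all screened samples at 99.7% confidence, in either direction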;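 further: slope of fluorescence ratio to pre-addition baseline per second over 15 to 24 s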). To be noted: thallium flux BTC fluorescence, at 10 µM, actives lie on both sides.
A short description of assay [8]: inhibitors of larval lipid processing in zebrafish, primary screen, whole organism, PED6 fluorescence, gall bladder and intestine (AID 686;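 active means a full or partial loss of lipid-probe fluorescence in the fish gall bladder, intestine or both, judged by eye; inactive means no fluorescence loss, or compound toxic to the fish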;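 further: larvae 5 to 7 days old with five fish per well; signal comes from phospholipase A2 cleavage of quenched PED6 carried via bile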). As to conditions: Zebrafish larvae PED6 lipid processing, fluorescence scoring; screened at 20 µM (by protocol). In short, it runs like this: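 System: live zebrafish larvae aged 5-7 days, whole organism; measure: graded gall bladder and intestinal fluorescence inhibition per well; incubation: overnight exposure; reagent: ingested quenched lipid PED6 at 100 nM; signal: By-eye fluorescence microscopy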

A short description of assay [9]: loss of swimming-algae plug formation – whole organism, Chlamydomonas reinhardtii, WT vs cilia-less mutant, absorbance, 96-well, primary screen (AID 463189).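 Further: 0% = wild type cc124 cells in DMSO and 100% = ciliumless bld1 mutant cells.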 As to conditions: Chlamydomonas reinhardtii gravitaxis, OD600 absorbance, 2 days; at 10 µM; stronger effect = higher value.
[10] abbreviates: measured here: cell density z-score.
Where [11] appears, read: measured here: nuclear c-Myc green intensity z-score.
Setting [12] is: measured here: nuclear pErk red intensity z-score, stronger effect = higher value.

The source made the active and inactive calls.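 How the source made its calls, unless noted: active means inhibition at or above 50% relative to wild type and mutant plate controls; inactive means inhibition below 50%.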

Alpha-2C adrenergic receptor (Homo sapiens), sequence (P18825 whole entry, looked up): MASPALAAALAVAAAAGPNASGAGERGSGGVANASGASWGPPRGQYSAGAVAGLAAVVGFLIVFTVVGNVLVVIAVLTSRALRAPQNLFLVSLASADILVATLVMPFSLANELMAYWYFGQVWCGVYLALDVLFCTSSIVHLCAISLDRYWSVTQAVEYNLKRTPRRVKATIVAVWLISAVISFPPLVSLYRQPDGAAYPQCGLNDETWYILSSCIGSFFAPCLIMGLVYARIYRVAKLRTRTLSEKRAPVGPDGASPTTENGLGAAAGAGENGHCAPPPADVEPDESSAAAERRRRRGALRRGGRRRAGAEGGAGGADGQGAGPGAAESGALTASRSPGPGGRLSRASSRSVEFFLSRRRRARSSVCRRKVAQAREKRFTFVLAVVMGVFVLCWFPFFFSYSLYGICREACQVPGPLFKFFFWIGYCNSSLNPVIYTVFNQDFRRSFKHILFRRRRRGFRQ
Voltage-gated potassium channel subunit beta-2 (Rattus norvegicus), sequence (P62483 whole entry, looked up): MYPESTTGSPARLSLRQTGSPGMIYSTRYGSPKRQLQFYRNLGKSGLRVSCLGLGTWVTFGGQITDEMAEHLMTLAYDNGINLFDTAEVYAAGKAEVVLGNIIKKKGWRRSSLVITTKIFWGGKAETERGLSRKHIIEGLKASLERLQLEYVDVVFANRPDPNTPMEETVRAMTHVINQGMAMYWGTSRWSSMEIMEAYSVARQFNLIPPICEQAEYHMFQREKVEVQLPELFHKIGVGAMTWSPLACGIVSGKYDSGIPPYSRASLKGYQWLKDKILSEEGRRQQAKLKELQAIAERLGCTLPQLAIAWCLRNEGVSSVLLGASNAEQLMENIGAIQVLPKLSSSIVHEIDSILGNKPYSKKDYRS

Consider `CCCOc1ccc(/C(O)=C2/C(=O)C(=O)N(CCN(C)C)C2c2ccc(OC)c(OC)c2)cc1` (centres undefined), for which the cell count in [1] worked out at 461. The inhibition – broadly, the relative decrease from the control value, in per cent – is -7.3% (inactive) in assay [1], -136% (inactive) in assay [2], 6.04% (inactive) in assay [4] and 8% (inactive) in assay [9]. In assay [2], this compound had a nuclei count of 167%. Moreover, the z-score in [3] (setting [10]) is -0.67; in assay [3] (setting [11]), 0.995; in [3] (setting [12]), 0.868. In addition, in assay [5], the fluorescence slope is -0.411 (inactive). In addition, in assay [6], the NADPH fluorescence slope was -6.1e-05 (inactive). The slope in assay [7] is 0.00495 (inactive). Also, in assay [8], the compound was called inactive.
Take `Cc1cc(C)n(C(=O)CN2C(=O)CCC2=O)n1`: the cell count in [1] came out at 406. The inhibition in [1] is -19% (inactive); in [2], -169% (inactive); in [4], -5.62% (inactive); in [9] it was 17.3% (inactive). Further, the nuclei count in assay [2] was 155%. Moreover, the z-score in [3] (setting [10]) is -0.373; in assay [3] (setting [11]), -0.831; in assay [3] (setting [12]), -0.956. In addition, the fluorescence slope in assay [5] was -0.249 (inactive). For the same compound, the NADPH fluorescence slope in [6] was 1.9e-05 (inactive). Also, the slope in assay [7] is 0.00506 (inactive). Moreover, in [8], the compound was classed as inactive.
`C=CCOC(=O)C1=C(C)NC(SCC(=O)N(CC)CC)=C(C#N)C1c1ccco1` (centres undefined): the cell count in assay [1] was found to be 361. The inhibition was -9.9% (inactive) in assay [1], -137% (inactive) in [2], -5.89% (inactive) in assay [4] and -0.086% (inactive) in [9]. For the same compound, in assay [2], the nuclei count stood at 153%. Further, the z-score is -0.539 in assay [3] (setting [10]), -0.441 in assay [3] (setting [11]) and 0.117 in assay [3] (setting [12]). For the same compound, the fluorescence slope in assay [5] was -0.417 (inactive). In addition, in [6], the NADPH fluorescence slope is -1.8e-05 (inactive). In addition, the slope in [7] is 0.00442 (inactive). Moreover, the outcome in [8] was “inactive; toxic”.
Turning to `CCOC(=O)C(C#N)C(Cc1ccccc1)c1ccco1` (centres undefined), the cell count in assay [1] is 590. In addition, the inhibition was -3% (inactive) in assay [1], -70.2% (inactive) in [2], 2.46% (inactive) in assay [4] and 6.44% (inactive) in [9]. This compound also yielded a nuclei count in [2] of 166%. Further, the z-score is 1.19 in assay [3] (setting [10]), -0.726 in assay [3] (setting [11]) and -0.042 in assay [3] (setting [12]). Further, in assay [5], the fluorescence slope was -0.488 (inactive). In addition, in [6], the NADPH fluorescence slope is -0.000162 (inactive). Moreover, the slope in [7] was 0.00534 (inactive). Moreover, the outcome in [8] was inactive.
`COCCCNC(=O)c1c(N)n(/N=C/c2cccs2)c2nc3ccccc3nc12`: the cell count in assay [1] came out at 342. In addition, the inhibition in assay [1] was -11.1% (inactive); in assay [2], 4.6% (inactive); in assay [4], 17.4% (inactive); in [9], 24.1% (inactive). Besides, the nuclei count in assay [2] was 125%. The z-score is 0.439 in assay [3] (setting [10]), -0.623 in assay [3] (setting [11]) and -0.0865 in assay [3] (setting [12]). Besides, the fluorescence slope in assay [5] is -0.266 (inactive). Besides, the NADPH fluorescence slope in assay [6] is -5.1e-05 (inactive). Besides, the slope in assay [7] is 0.00731 (inactive). For the same compound, in assay [8], the outcome was inactive.
For the compound `O=CN1CCN(C(=O)CN2C(=O)c3ccccc3C2=O)CC1`, the cell count in [1] was 359. The inhibition was -7.2% (inactive) in assay [1], -43.3% (inactive) in assay [2], 11.4% (inactive) in [4] and 15.5% (inactive) in assay [9]. Moreover, the nuclei count in assay [2] was 161%. The values for the z-score in [3] (setting [10]), in assay [3] (setting [11]) and in assay [3] (setting [12]) were 0.687, -0.0272 and -1.29, respectively. For the same compound, the fluorescence slope in assay [5] is -0.452 (inactive). Also, in assay [6], the NADPH fluorescence slope was -0.000158 (inactive). Moreover, the slope in assay [7] was 0.00499 (inactive). In assay [8], the call was inactive.
With `CCCOc1ccc(/C(O)=C2/C(=O)C(=O)N(CCN(C)C)C2c2ccncc2)cc1` (centres undefined), the cell count in assay [1] is 434. Also, the inhibition in assay [1] was -4.1% (inactive); in assay [2], -139% (inactive); in assay [4] it was -4.7% (inactive); in assay [9] it was 8.14% (inactive). This compound gave a nuclei count in [2] of 154%. Further, the z-score in [3] (setting [10]) is 1.88; in assay [3] (setting [11]), 0.199; in assay [3] (setting [12]), -1.31. In addition, the fluorescence slope in [5] is -0.418 (inactive). Further, the NADPH fluorescence slope in [6] is -6.3e-05 (inactive). The slope in assay [7] was 0.00564 (inactive). In addition, the call in [8] was inactive.
With `Cc1c(NS(=O)(=O)c2cccc3nsnc23)c(=O)n(-c2ccccc2)n1C`, the cell count in assay [1] came to 549. The inhibition is -1.1% (inactive) in assay [1], -51.8% (inactive) in assay [2], -6.06% (inactive) in [4] and -6.26% (inactive) in assay [9]. This compound registered a nuclei count in assay [2] of 154%. Also, the z-score in [3] (setting [10]) was 0.537; in [3] (setting [11]) it was 0.599; in assay [3] (setting [12]), -0.221. Also, the fluorescence slope in [5] is -0.499 (inactive). In addition, the NADPH fluorescence slope in [6] is -3.8e-05 (inactive). For the same compound, the slope in [7] was 0.00709 (inactive). In assay [8], the result was inactive.
Regarding `CN1CCN(c2ncnc3c2[nH]c2ccc(F)cc23)CC1`, in [1], the cell count amounted to 330. For the same compound, the inhibition in assay [1] was -15.6% (inactive); in [2], -17.5% (inactive); in assay [4], -8.76% (inactive); in [9], 32.3% (inactive). Moreover, in assay [2], the nuclei count was 64.2%. The z-score was -0.484 in assay [3] (setting [10]), 0.264 in [3] (setting [11]) and -0.525 in assay [3] (setting [12]). Further, in [5], the fluorescence slope is -0.382 (inactive). For the same compound, the NADPH fluorescence slope in assay [6] is -8e-05 (inactive). In addition, the slope in [7] was 0.00525 (inactive). The call in [8] was inactive.
Consider `CC1(C)Cc2c(sc(NC(=O)c3ccc(Br)o3)c2C#N)CO1`, for which the cell count in [1] amounted to 406. Besides, the inhibition in assay [1] is -17.8% (inactive); in assay [2], -330% (inactive); in [4], 7.48% (inactive); in assay [9] it was 8.5% (inactive). The nuclei count in assay [2] was 140%. The z-score in [3] (setting [10]) is 0.838; in assay [3] (setting [11]), -0.788; in assay [3] (setting [12]) it was -0.494. Further, the fluorescence slope in assay [5] was -0.371 (inactive). In addition, in assay [6], the NADPH fluorescence slope was -1.6e-05 (inactive). Further, in assay [7], the slope is 0.00697 (inactive). Moreover, the compound was classed as inactive in assay [8].
Turning to `CC(C)c1cc(NCCN2CCOCC2)n2c(nc3ccccc32)c1C#N`, in assay [1], the cell count was 530. Further, the inhibition in assay [1] is -16.7% (inactive); in [2] it was -13.5% (inactive); in assay [4], 10.1% (inactive); in assay [9], -6.96% (inactive). Also, in assay [2], the nuclei count stood at 100%. Also, the z-score was 0.71 in assay [3] (setting [10]), 0.53 in assay [3] (setting [11]) and -0.442 in assay [3] (setting [12]). Further, the fluorescence slope in [5] was -0.493 (inactive). The NADPH fluorescence slope in [6] is -8.7e-06 (inactive). Moreover, the slope in assay [7] is 0.00455 (inactive). Moreover, the compound was classed as inactive in assay [8].
With `CCCOc1ccc(-c2nnc(N)s2)cc1`, the cell count in [1] amounted to 608. For the same compound, the inhibition is -13.2% (inactive) in [1], -31.6% (inactive) in assay [2], -4.27% (inactive) in assay [4] and -0.862% (inactive) in [9]. This compound also registered a nuclei count in assay [2] of 164%. Also, the z-score in assay [3] (setting [10]) was 0.463; in assay [3] (setting [11]), 0.84; in assay [3] (setting [12]), -0.902. Also, in [5], the fluorescence slope was -0.403 (inactive). Besides, the NADPH fluorescence slope in [6] is -6.2e-05 (inactive). For the same compound, in [7], the slope is 0.00732 (inactive). Besides, the compound was called inactive in [8].
On to `CC(C)Oc1ccc(/C(O)=C2/C(=O)C(=O)N(CCN3CCOCC3)C2c2ccccc2)cc1` (centres undefined), for which the cell count in assay [1] came out at 564. Further, the inhibition in assay [1] is 4.6% (inactive); in [2], -21.9% (inactive); in assay [4], -1.12% (inactive); in assay [9], 0.719% (inactive). The nuclei count in [2] was found to be 179%. Moreover, the z-score in assay [3] (setting [10]) is -0.496; in [3] (setting [11]) it was -0.0457; in assay [3] (setting [12]), 0.947. Also, the fluorescence slope in assay [5] is -0.338 (inactive). In addition, in assay [6], the NADPH fluorescence slope is -1.3e-05 (inactive). Moreover, the slope in [7] is 0.0044 (inactive). Besides, the call in [8] was inactive.

Source of the values: PubChem BioAssay.
